Legend:
[1] = test system: SAG-induced AP activity in C3H10T1/2 cells; test: C3H10T1/2 cell-based assay, inhibition of SAG-induced alkaline phosphatase; set-up: species or system murine; conditions: for Inhibition of SAG-induced AP: C3H10T1/2 cells, SAG at EC50 (100 nM), 5 days; for Cytotoxicity in C3H10T1/2 cells: inferred from lack of effect in the SAG induction assay
Summary of the method: (§1)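 C3H10T1/2 murine embryonic fibroblasts, stimulated for 5 days with an agonist at its EC50 (human ShhN N-terminal domain, residues 24–197, at 2 μg/ml; or Smoothened agonist SAG at 100 nM), with or without the test compound in dose response. Alkaline phosphatase activity is measured as the marker of pathway activation. IC50 is obtained by non-linear regression.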

ShhN protein = ShhN protein (Homo sapiens, UniProt Q15465); test: Protein thermal shift assay; assay type: binding; conditions: ShhN 1–2 μM; compounds 1.56 to 50 μM
ShhN protein, sequence (Q15465 24-197): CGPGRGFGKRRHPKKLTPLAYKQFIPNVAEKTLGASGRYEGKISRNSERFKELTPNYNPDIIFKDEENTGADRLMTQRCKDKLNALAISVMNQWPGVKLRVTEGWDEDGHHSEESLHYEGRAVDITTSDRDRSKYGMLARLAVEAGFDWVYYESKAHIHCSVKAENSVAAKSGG
Summary of the method: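 Differential scanning fluorimetry uses human ShhN (residues 24–197, 1–2 μM final) mixed with the kit's thermal shift buffer and dye, held on ice, with or without the test compound at 1.56–50 μM. Melt runs at a continuous ramp of […] from 25°C to 97.5°C. ΔTm is the difference in transition midpoint with versus without compound.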

[2] = test system: SAG-induced Gli1 and Ptch1 mRNA in C3H10T1/2 cells; test: qRT-PCR for Gli1 and Ptch1 in C3H10T1/2 cells, SAG-mediated induction; assay type: cell-based, mouse; conditions: 5 days, 50 μM for compounds 4, 21 and 24, 10 μM for robotnikinin
[3] = test system: ShhN-induced Gli1 and Ptch1 mRNA in C3H10T1/2 cells; test: qRT-PCR for Gli1 and Ptch1 in C3H10T1/2 cells, ShhN-mediated induction; assay type: cell-based, mouse; conditions: 5 days; for Decrease of ShhN-mediated induction of Gli1 and Ptch1 compared to ShhN treatment alone: 50 μM compound; for Inhibition of ShhN-induced GLI1 and Ptch1 mRNA: 50 μM for compounds 4, 21 and 24, 10 μM for robotnikinin
ShhN/heparin binding = ShhN/heparin binding (Homo sapiens, UniProt Q15465); test: Solid-phase ShhN/heparin binding assay; conditions: for ShhN/flu-heparin binding IC50 of known compounds: compounds known to bind Shh, heparin binding domains or heparin, Fig. 3B
ShhN/heparin binding, sequence (Q15465 24-197): as above

[4] = test system: ShhN-induced AP activity in C3H10T1/2 cells; test: C3H10T1/2 cell-based assay, inhibition of ShhN-induced alkaline phosphatase; set-up: species or system murine; conditions: dose response, 5 days
Summary of the method: as §1

C3H10T1/2 cells = test: Induction of AP activity in C3H10T1/2 cells by agonists; assay type: cell-based, murine; conditions: read-out: EC50 for induction of AP activity, 5 days
Summary of the method: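 C3H10T1/2 murine embryonic fibroblasts are cultured for 24 h, then exposed to varying concentrations of ShhN protein or SAG for 5 days. Alkaline phosphatase induction is read as the activation marker, and EC50 is fitted by non-linear regression. A ShhN dose-response curve is run on every plate as an internal control.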

Row | SMILES | Inhibition of SAG-induced AP [1] | Tm shift (ΔTm) on binding to ShhN (ShhN protein) [°C] | Inhibition of SAG-induced GLI1 and Ptch1 mRNA [2] | Inhibition of ShhN-induced GLI1 and Ptch1 mRNA [3] | further results
1 | O=C(NCCNC1CCCC1)c1cccs1 [Compound 24, N-[2-(Cyclopentylamino)ethyl] thiophene-2-carboxamide] | not SAG induction of AP | 0.85 | did not decrease | significantly blocked | Cytotoxicity in C3H10T1/2 cells [1]: not cytotoxic; Decrease of ShhN-mediated induction of Gli1 and Ptch1 compared to ShhN treatment alone [3]: 6–7 fold
2 | O=C(C[C@@H]1C/C=C/CCC(=O)O[C@H](c2ccccc2)CNC1=O)NCc1ccc(Cl)cc1 [Robotnikinin, reference compound] | not SAG-mediated AP induction | 0.85 | did not block | blocked | ShhN/flu-heparin binding IC50 of known compounds (ShhN/heparin binding): did not block binding; Block of ShhN-mediated AP induction [4]: able to block ShhN-
3 | CCc1ccc(C2=C/C(=C/c3ccco3)C(=O)O2)cc1 [Compound 4, (3Z)-5-(4-Ethylphenyl)-3-(furan-2-ylmethylidene) furan-2-one] | not SAG induction of AP | 1.58 | did not decrease | significantly blocked | Cytotoxicity in C3H10T1/2 cells [1]: not cytotoxic; Decrease of ShhN-mediated induction of Gli1 and Ptch1 compared to ShhN treatment alone [3]: 6–7 fold
4 | O=C1NC(=S)N(c2ccc(F)cc2)C(=O)C1=Cc1ccco1 [Compound 7, 1-(4-Fluoro-phenyl)-5-furan-2-ylmethylene-2-thioxo-dihydro-pyrimidine-4,6-dione] | – | – | – | – | IC50 (ShhN/heparin binding): 17.5 µM
5 | CNC1CCC(N(Cc2cccc(-c3ccncc3)c2)C(=O)c2sc3ccccc3c2Cl)CC1 (centres unmarked) [SAG] | – | – | – | – | EC50 (C3H10T1/2 cells): 0.1 µM
6 | Cc1cc(N)c2cc(NC(=O)Nc3ccc4nc(C)cc(N)c4c3)ccc2n1 [surfen, Surfen] | – | – | – | – | ShhN/flu-heparin binding IC50 of known compounds (ShhN/heparin binding): did not block binding
7 | Cc1ccc(C(=O)Nc2ccc(S(=O)(=O)O)c3cc(S(=O)(=O)O)cc(S(=O)(=O)O)c23)cc1NC(=O)c1cccc(NC(=O)Nc2cccc(C(=O)Nc3cc(C(=O)Nc4ccc(S(=O)(=O)O)c5cc(S(=O)(=O)O)cc(S(=O)(=O)O)c45)ccc3C)c2)c1 [Suramin, reference compound] | – | 0.73 | – | – | Block of ShhN-mediated AP induction [4]: blocked

Source: publication PMC11486593 (Biochimica et biophysica acta. General subjects, 2024)
